Screens from PubChem BioAssay.
STAT1 inh = inhibitors of IFN-gamma induced STAT1 signaling; NIH 3T3 STAT1-luciferase reporter, luminescence; inhibition, % at 5.5 µM; actives 0.35% (n = 200,000); AID 920;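 active = inhibition above a set limit, the mean inhibition across all tested compounds plus 3 SD, cut at about 34% in these data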
STAT1 activator = increases IFN-gamma driven STAT1 reporter signal; AID 932; activation (% of control), % at 5.5 µM; actives 2.6% (n = 200,000); NIH 3T3 STAT1-luciferase reporter, luminescence; 100% = IFN-gamma alone, no compound;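 active = activation above the screen-wide mean activation plus 3 SD, cut at about 130% in these data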
HSV augment = increases HSV replication in cells; HSV replication augmentation in cells, fold increase; actives 0.005% (n = 220,000); maximum fold increase; in the data active = maximum fold increase above about 1.5; inconclusive = no clear call, values can overlap the other calls; tested in PC3 cells
Cl transport mod = modulators of human KCC2 chloride dependent transport. Q9H2X9. KCC2 cells, thallium flux FluoZin-2 fluorescence. B-score of Tl+ flux slope (higher = more flux/activation; lower = inhibition) at 10 µM. actives 2.2% (n = 190,000). AID 1456;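 active = thallium flux slope and its plate-corrected score both differing from the plate sample mean at a set confidence after two filtering rounds, in either direction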;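 note: slope of fluorescence scaled to starting intensity during 10 to 20 s after thallium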
Target sequence (Q9H2X9 whole entry, looked up): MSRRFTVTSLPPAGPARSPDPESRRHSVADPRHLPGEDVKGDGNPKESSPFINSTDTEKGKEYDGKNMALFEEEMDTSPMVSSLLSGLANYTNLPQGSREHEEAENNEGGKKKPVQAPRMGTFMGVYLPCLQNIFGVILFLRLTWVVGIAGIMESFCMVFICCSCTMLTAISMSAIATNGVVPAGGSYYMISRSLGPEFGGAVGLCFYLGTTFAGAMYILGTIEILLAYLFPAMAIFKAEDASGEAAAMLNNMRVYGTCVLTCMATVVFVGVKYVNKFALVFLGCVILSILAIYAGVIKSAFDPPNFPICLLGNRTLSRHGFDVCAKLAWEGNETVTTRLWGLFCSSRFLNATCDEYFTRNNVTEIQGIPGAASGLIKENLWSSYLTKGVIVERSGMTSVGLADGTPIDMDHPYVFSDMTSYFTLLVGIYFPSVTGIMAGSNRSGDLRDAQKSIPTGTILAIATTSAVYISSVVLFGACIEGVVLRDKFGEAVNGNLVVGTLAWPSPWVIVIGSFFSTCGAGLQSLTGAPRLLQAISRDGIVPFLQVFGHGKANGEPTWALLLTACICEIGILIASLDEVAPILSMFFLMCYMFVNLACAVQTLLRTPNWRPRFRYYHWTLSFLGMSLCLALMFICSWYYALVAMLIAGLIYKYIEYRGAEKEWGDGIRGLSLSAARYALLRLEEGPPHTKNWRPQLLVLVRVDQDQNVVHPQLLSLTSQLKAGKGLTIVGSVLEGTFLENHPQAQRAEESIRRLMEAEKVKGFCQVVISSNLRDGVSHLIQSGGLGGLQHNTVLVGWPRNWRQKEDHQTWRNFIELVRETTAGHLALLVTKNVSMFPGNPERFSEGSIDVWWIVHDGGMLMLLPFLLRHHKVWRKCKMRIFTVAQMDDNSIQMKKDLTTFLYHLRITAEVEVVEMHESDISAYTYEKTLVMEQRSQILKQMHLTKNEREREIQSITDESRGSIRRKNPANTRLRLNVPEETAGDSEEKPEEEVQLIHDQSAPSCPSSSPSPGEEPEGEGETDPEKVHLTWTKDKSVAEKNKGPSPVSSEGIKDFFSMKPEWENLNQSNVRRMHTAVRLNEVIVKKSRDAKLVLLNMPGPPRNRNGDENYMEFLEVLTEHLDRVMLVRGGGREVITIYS
STAT3 act = activators of IL-6 induced STAT3 signaling; U3A cells, IL-6 STAT3-luciferase reporter, luminescence; 100% = signal with IL-6 EC80 alone; activation (% of control), % at 5.6 µM; actives 0.91% (n = 190,000); AID 871;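 active = activation above the screen-wide mean of compound activation plus 3 SD, cut at about 130% in these data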
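Material: STAT3-luciferase reporter U3A cells. Controls: IL-6-treated wells, 100% activation. Read-out: % activation versus median of IL-6-stimulated wells. Probe or stimulus: IL-6 stimulus at 33 ng/mL final. Timing: compound 1 h, then IL-6 6 h at 37 °C. Signal: reporter luminescence signal.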
STAT3 blocker = reduces IL-6 driven STAT3 reporter signal | inhibition, % at 5.5 µM | actives 0.89% (n = 190,000) | U3A cells, IL-6 STAT3-luciferase reporter, luminescence; host cell line lacks STAT1;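 active = inhibition above the mean inhibition across all screened compounds plus 3 SD, cut at about 44% in these data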
KCC2 secondary = KCC2 (human) modulation, secondary assay; HEK293-KCC2, thallium flux, FluoZin2 fluorescence; hits give high values; shares compounds with Cl transport mod; normalised thallium flux (F/F0 slope) at 10 µM; AID 1713; actives 15% (n = 3,700);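 active = thallium flux slope above the same plate's solvent-only control mean plus 3 SD; inconclusive = the two replicate wells disagree; inactive = no significant difference from solvent-only control wells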
KCC2 bumet counter = thallium flux despite bumetanide block in KCC2 cells, secondary assay 3; shares compounds with Cl transport mod; HEK293-KCC2 + bumetanide/ouabain, thallium flux FluoZin2; hits give high values; normalized thallium flux at 10 µM; actives 49% (n = 3,700); AID 1714;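 active = thallium entry rate above the same plate's blocked-transporter control wells by more than 3 SD; inconclusive = the two repeat wells disagree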;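 note: raw slope of fluorescence over initial fluorescence between 10 and 20 s after thallium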
KCC2 secondary2 = confirmation of human KCC2 transport modulators; normalized thallium flux at 10 µM; HEK293-KCC2, thallium flux FluoZin2 fluorescence; actives lie on both sides; F/F0 rise rate, 10–20 s post-thallium; actives 23% (n = 3,700); shares compounds with Cl transport mod;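 active = thallium flux slope more than 3 SD above or below the plate's solvent-only control mean, mostly below; inconclusive = the two repeat wells disagreed; inactive = no significant shift from solvent-only controls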
HEK counter1 = counter-screen for KCC2 modulators: effect in parental HEK293 cells; shares compounds with Cl transport mod; thallium flux FluoZin2, ouabain; baseline-ratio fluorescence slope, 10–20 s after thallium; thallium flux rate (normalised fluorescence) at 10 µM; actives 46% (n = 3,700); AID 1716;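 active = thallium flux rate significantly above the same plate's solvent-only control wells, beyond their mean plus 3 SD; inconclusive = the two replicate wells gave conflicting results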
KCC2 ouabain = KCC2 (human) modulation, ouabain retest. raw Tl+ flux slope (below DMSO = inhibition, above = activation) at 10 µM. actives 48% (n = 3,700). shares compounds with Cl transport mod. HEK293-KCC2, thallium flux FluoZin2 fluorescence; bidirectional: low = inhibitor, high = activator;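 active = thallium flux slope beyond 3 SD from same-plate DMSO control mean in most replicates, usually higher, sometimes lower; inconclusive = repeat tests gave conflicting results; inactive = no significant difference from controls in most replicates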;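 note: slope of initial-normalized fluorescence between seconds 10 and 20 after thallium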
HEK counter2 = counter-screen for KCC2 modulators: effect in parental HEK293 cells; shares compounds with Cl transport mod; thallium flux FluoZin-2 fluorescence slope; thallium flux slope at 10 µM; actives 33% (n = 3,700); AID 1718;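 active = thallium flux slope above the same plate's solvent-control mean plus 3 SD in both duplicate wells; inconclusive = duplicate wells that disagreed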;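 note: run without ouabain in cells lacking the KCC2 cotransporter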
Numbers stand for hits. Sampled rows, rich in hits. Any-hit rate of the full collection: about 5.5%.

For CCc1cc(-c2n[nH]c(=S)n2-c2cccc(C)c2)cs1 the results were STAT1 inh inactive, STAT1 activator inactive, Cl transport mod 42.7, STAT3 act inactive, STAT3 blocker inactive, KCC2 secondary 0.0118, KCC2 bumet counter 0.114, KCC2 secondary2 inactive, HEK counter1 0.0198, KCC2 ouabain 0.0471 and HEK counter2 inactive.
COc1ccccc1NC(=S)N=Nc1c(O)[nH]c2ccc(Br)cc12 was read as HSV augment inactive, Cl transport mod 9.1, KCC2 secondary inactive, KCC2 bumet counter 0.00996, KCC2 secondary2 inactive, HEK counter1 0.014, KCC2 ouabain inconclusive and HEK counter2 0.0166.
`O=S(=O)(c1ccc(N2CCN(c3ccc(F)cc3)CC2)cc1)N1CCCC1` gave STAT1 inh inactive, STAT1 activator inactive, HSV augment inactive, Cl transport mod inactive, STAT3 act inactive and STAT3 blocker inactive.
For CC(C)Cn1c(N)c(C(=O)COC(=O)c2ccc(Cl)cc2)c(=O)n(C)c1=O the results were STAT1 inh inactive, STAT1 activator inactive, HSV augment inactive, Cl transport mod inactive, STAT3 act inactive and STAT3 blocker inactive.
Screening C/C(=N\NC(=O)c1cccc([N+](=O)[O-])c1)c1cccs1 returned HSV augment inactive, Cl transport mod 3.8, KCC2 secondary inactive, KCC2 bumet counter 0.023, KCC2 secondary2 inactive, HEK counter1 0.017, KCC2 ouabain inconclusive and HEK counter2 inconclusive.
Screening CCN(CC(=O)NC(C)(C)C)C(=O)COc1c(Cl)cc(Cl)c2ccc(C)nc12 returned HSV augment inactive, Cl transport mod 88.2, KCC2 secondary 0.02, KCC2 bumet counter 0.113, KCC2 secondary2 inactive, HEK counter1 inconclusive, KCC2 ouabain 0.0898 and HEK counter2 inconclusive.
`O=[N+]([O-])c1c(NCCCO)cc(Sc2nc3ccccc3s2)c2nonc12` gave STAT1 inh inactive, STAT1 activator inactive, Cl transport mod 3.21, STAT3 act inactive, STAT3 blocker inactive, KCC2 secondary inactive, KCC2 bumet counter 0.0188, KCC2 secondary2 inactive, HEK counter1 0.0129, KCC2 ouabain inconclusive and HEK counter2 0.0156.
Screening Cc1cccc(C(=O)NNC2=C(C(=O)C(F)(F)F)CCC2)c1O returned STAT1 inh inactive, STAT1 activator inactive, HSV augment inactive, STAT3 act inactive and STAT3 blocker inactive.
Screening Cc1ccc(NC(CC(=O)c2ccccc2)c2ccc(F)cc2)cc1 (centres undefined) returned STAT1 inh inactive, STAT1 activator inactive, HSV augment inactive, STAT3 act inactive and STAT3 blocker inactive.
